Measurements as given in ChEMBL document CHEMBL1629534, “Acetic acid derivatives of 3,4-dihydro-2H-1,2,4-benzothiadiazine 1,1-dioxide as a novel class of potent aldose reductase inhibitors” (J Med Chem, 2010).

How the values were obtained:
[1] = biological target: Aldo-keto reductase family 1 member B1 (Rattus norvegicus, UniProt P07943); test: Inhibition of Wistar rat lenses ALR2 by spectrophotometry; type: tissue-based, Lens of camera-type eye
Outline: (§1)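 ALR2 enzyme extract in 0.1 M sodium phosphate pH 6.2 with NADPH (0.25 mL of 0.10 mM) and compound diluted from DMSO, preincubated 10 min at 32 °C. Started with D,L-glyceraldehyde (0.25 mL of 10 mM, 1 mL total). Fall in A340 followed for 4 min, corrected for substrate-free rate. Screened at 10^-4 M. IC50 from at least four concentrations giving 20-80% inhibition, in triplicate, with 95% CL.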

[2] = system: Aldehyde reductase, AKR1A1 (Rattus norvegicus); test: Inhibition of Wistar rat kidney ALR1 at 0.1 mM by spectrophotometry
[3] = biological target: Aldo-keto reductase family 1 member A1 (Rattus norvegicus, UniProt P51635); test: Inhibition of Wistar rat kidney ALR1 by spectrophotometry
Aldo-keto reductase family 1 member A1, sequence (P51635 whole entry, looked up): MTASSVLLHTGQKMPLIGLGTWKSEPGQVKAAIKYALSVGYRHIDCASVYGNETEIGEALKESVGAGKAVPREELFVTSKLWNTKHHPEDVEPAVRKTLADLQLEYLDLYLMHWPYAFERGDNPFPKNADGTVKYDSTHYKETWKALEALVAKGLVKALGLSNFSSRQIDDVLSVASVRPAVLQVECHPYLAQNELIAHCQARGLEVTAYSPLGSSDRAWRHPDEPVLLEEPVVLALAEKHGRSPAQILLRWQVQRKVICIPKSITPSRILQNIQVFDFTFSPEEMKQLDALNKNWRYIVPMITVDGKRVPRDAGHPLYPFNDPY
Outline: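 ALR1 enzyme extract in 0.1 M sodium phosphate pH 7.2 with NADPH (0.25 mL of 0.12 mM) and compound diluted from DMSO, preincubated 10 min at 37 °C. Started with sodium D-glucuronate (0.25 mL of 20 mM, 1 mL total). Fall in A340 followed for 4 min, corrected for substrate-free rate. Screened at 10^-4 M. IC50 from at least four concentrations, 10^-4 to 10^-8 M, in triplicate.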

Rattus norvegicus [4] = test: Inhibition of ALR2 in 5-day STZ-induced diabetic Wistar rat model assessed as normalization of elevated sorbitol levels in sciatic nerves at 100 mg/kg/day, po for 5 days; type: functional, Sciatic nerve; set-up: scale not given: the % may be the effect or the level left
Outline: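 STZ-diabetic male Wistar rats (ip 55 mg/kg) got compound po in 0.5% CMC-Na for 5 days. Sciatic nerve taken 6 h after last dose, boiled, homogenized in 6% perchloric acid and neutralized. Sorbitol read enzymatically with sorbitol dehydrogenase/NAD+ at pH 9.4, 60 min 37 °C, fluorescence ex 365/em 430 nm. Inhibition = (S-T)/(S-N)×100 against diabetic and nondiabetic controls.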

Rattus norvegicus [5] = test: Inhibition of ALR2 in 5-day STZ-induced diabetic Wistar rat model assessed as blood glucose levels at 100 mg/kg/day, po for 5 days (reference value: 22.2 +/- 2.62 mmol/L); type: functional
[6] = biological target: Aldo-keto reductase family 1 member B1 (Rattus norvegicus) (UniProt P07943); test: Inhibition of Wistar rat lenses ALR2 at 0.1 mM by spectrophotometry; type: tissue-based; details: Lens of camera-type eye; outline: as §1

| IC50 [1] [nM] | inhibition [2] [%] | IC50 [3] [µM] | inhibition [6] [%] | Structure (SMILES) | Activity (Rattus norvegicus [4]) [%] | Activity (Rattus norvegicus [5]) [mmol/L] |
| --- | --- | --- | --- | --- | --- | --- |
| 975 | 42 | – | – | O=C(O)CN1CN(Cc2ccc(C(F)(F)F)cc2)S(=O)(=O)c2ccccc21 | – | – |
| 595 | 45 | – | – | O=C(O)CN1CN(Cc2ccc(C(F)(F)F)cc2)S(=O)(=O)c2cc(Cl)ccc21 | – | – |
| 32 | – | 50.6 | – | O=C(O)CN1CN(Cc2cc(F)c(F)cc2F)S(=O)(=O)c2cc(Cl)ccc21 | 61.5 | 17.9 |
| 58400 | – | – | – | O=C(O)CN1CN(Cc2ccc(Br)cc2F)c2ccccc2S1(=O)=O | – | – |
| 52 | – | 54.1 | – | O=C(O)CN1CN(Cc2cc(F)c(F)cc2F)S(=O)(=O)c2cc(Br)ccc21 | 51.2 | 20.1 |
| 101000 | – | – | – | O=C(O)CN1CN(Cc2ccccc2)S(=O)(=O)c2ccccc21 | – | – |
| 116 | – | 103 | – | O=C(O)CN1CN(Cc2cccc([N+](=O)[O-])c2)S(=O)(=O)c2cc(Br)ccc21 | – | – |
| 71 | – | 69.4 | – | O=C(O)CN1CN(Cc2ccc(Br)cc2F)S(=O)(=O)c2cc(Br)ccc21 | 42.4 | 18.4 |
| 931 | 40 | – | – | O=C(O)CN1CN(Cc2ccc(C(F)(F)F)cc2)S(=O)(=O)c2cc(F)ccc21 | – | – |
| 111 | – | – | – | O=C(O)CN1CN(Cc2cc(F)c(F)cc2F)S(=O)(=O)c2ccccc21 | – | – |
| 219 | – | 55.8 | – | O=C(O)CN1CN(Cc2cccc([N+](=O)[O-])c2)S(=O)(=O)c2ccccc21 | – | – |
| – | – | – | 41.3 | O=C(O)CN1CN(Cc2ccc(C(F)(F)F)cc2)c2ccccc2S1(=O)=O | – | – |
| 66 | – | 80.9 | – | O=C(O)CN1CN(Cc2cc(F)c(F)cc2F)S(=O)(=O)c2cc(F)ccc21 | 68.2 | 18.4 |
| 125 | – | 70.3 | – | O=C(O)CN1CN(Cc2ccc(Br)cc2F)S(=O)(=O)c2ccccc21 | – | – |
| 90 | – | 122 | – | O=C(O)CN1CN(Cc2ccc(Br)cc2F)S(=O)(=O)c2cc(F)ccc21 | 47.3 | 17.9 |
| 74500 | – | – | – | O=C(O)CN1CN(Cc2cccc([N+](=O)[O-])c2)c2ccccc2S1(=O)=O | – | – |
| 14000 | – | – | – | O=C(O)CN1CN(Cc2cc(F)c(F)cc2F)c2ccccc2S1(=O)=O | – | – |
| 29 | – | – | – | NC(=O)[C@@H]1C[C@]2(NC(=O)NC2=O)c2cc(F)ccc2O1 [FIDARESTAT] | 100 | 18.5 |
| 674 | – | 110 | – | O=C(O)CN1CN(Cc2ccc(C(F)(F)F)cc2)S(=O)(=O)c2cc(Br)ccc21 | – | – |
| 41 | – | 58.9 | – | O=C(O)CN1CN(Cc2ccc(Br)cc2F)S(=O)(=O)c2cc(Cl)ccc21 | 60.7 | 18.2 |
| 108 | – | 61.9 | – | O=C(O)CN1CN(Cc2cccc([N+](=O)[O-])c2)S(=O)(=O)c2cc(F)ccc21 | 43.6 | 19.8 |
| 94 | – | 82.5 | – | O=C(O)CN1CN(Cc2cccc([N+](=O)[O-])c2)S(=O)(=O)c2cc(Cl)ccc21 | 45 | 19.7 |
